One may read the IC50 as the concentration needed to halve the response being measured.

This is an account of results in ChEMBL document CHEMBL1944511, “Bakuchiol derivatives as novel and potent cytotoxic agents: a report” (Eur J Med Chem, 2012).

Experiment [1] concerns MCF7. The experiment is described as follows: Growth inhibition of human MCF7 cells at 1 uM after 48 hrs by sulpharhodamine B assay. Type of experiment: functional. To be noted: MCF7, 48 h, read-out: GI. Summed up:
(§1)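 This is the SRB protein-stain assay on adherent cells in RPMI-1640/MEM with 10% FCS. Each compound in DMSO (vehicle <0.2%) was applied at a single fixed concentration for 48 h. Cells were fixed with TCA and stained with SRB, and the dye was solubilised in Tris and read at 570/620 nm. Percent growth inhibition is relative to vehicle-treated controls, reported as mean ± SD of three experiments run in triplicate.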

Experiment [2] deals with A549. The experiment is described as follows: Growth inhibition of human A549 cells at 1 uM after 48 hrs by sulpharhodamine B assay. Type of experiment: functional. To be noted: A549, 48 h, read-out: GI. Summed up:
as §1

In experiment [3] the test system is MCF7. As to the kind of experiment: Growth inhibition of human MCF7 cells at 50 uM after 48 hrs by sulpharhodamine B assay. The format is functional. To be noted: MCF7, 48 h, read-out: GI. A digest of the protocol:
as §1

Experiment [4] relates to A549. The experiment is described as follows: Growth inhibition of human A549 cells at 50 uM after 48 hrs by sulpharhodamine B assay. Type of experiment: functional. To be noted: A549, 48 h, read-out: GI. Summed up:
as §1

The test system of experiment [5] is PC-3. The experiment is described as follows: Growth inhibition of human PC3 cells at 50 uM after 48 hrs by sulpharhodamine B assay. As to conditions: PC-3, 48 h, read-out: GI. The format is functional. A digest of the protocol:
(§2)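 Cells grown in RPMI-1640/MEM with 10% FCS, penicillin/streptomycin, 37 °C, 5% CO2. Seeded in 96-well plates, allowed to adhere overnight, then exposed 48 h to analogs in DMSO (vehicle <0.2% in controls). TCA-fixed, stained with 0.4% SRB in 1% acetic acid, dye solubilized in 10 mM Tris base, OD 570 nm (ref 620 nm). Mean ± SD of three experiments run in triplicate.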

The test system of experiment [6] is OVCAR-5. As to the kind of experiment: Growth inhibition of human OVCAR5 cells at 50 uM after 48 hrs by sulpharhodamine B assay. The format is functional. As to conditions: OVCAR-5, 48 h, read-out: GI. Summed up:
as §1

Experiment [7] has as its system IMR-32. As to the kind of experiment: Growth inhibition of human IMR32 cells at 50 uM after 48 hrs by sulpharhodamine B assay. To be noted: IMR-32, 48 h, read-out: GI. The format is functional. Summed up: as §1
Experiment [8] has as its system HeLa. As to the kind of experiment: Growth inhibition of human HeLa cells at 50 uM after 48 hrs by sulpharhodamine B assay. As to conditions: read-out: GI. Type of experiment: functional. Summed up:
as §1

For experiment [9], the system named is THP-1. As to the kind of experiment: Growth inhibition of human THP1 cells at 50 uM after 48 hrs by sulpharhodamine B assay. As to conditions: THP-1, 48 h, read-out: GI. The format is functional. A digest of the protocol:
as §2

The test system of experiment [10] is MCF7. As to the kind of experiment: Growth inhibition of human MCF7 cells at 30 uM after 48 hrs by sulpharhodamine B assay. The format is functional. To be noted: MCF7, 48 h, read-out: GI. A digest of the protocol:
as §1

In experiment [11] the test system is A549. The experiment is described as follows: Growth inhibition of human A549 cells at 30 uM after 48 hrs by sulpharhodamine B assay. Type of experiment: functional. To be noted: A549, 48 h, read-out: GI. A digest of the protocol: as §1
In experiment [12] the test system is PC-3. As to the kind of experiment: Growth inhibition of human PC3 cells at 30 uM after 48 hrs by sulpharhodamine B assay. Type of experiment: functional. As to conditions: PC-3, 48 h, read-out: GI. A digest of the protocol: as §2
For experiment [13], the system named is OVCAR-5. As to the kind of experiment: Growth inhibition of human OVCAR5 cells at 30 uM after 48 hrs by sulpharhodamine B assay. Type of experiment: functional. To be noted: OVCAR-5, 48 h, read-out: GI. Summed up:
as §1

Experiment [14] deals with IMR-32. As to the kind of experiment: Growth inhibition of human IMR32 cells at 30 uM after 48 hrs by sulpharhodamine B assay. Type of experiment: functional. As to conditions: IMR-32, 48 h, read-out: GI. A digest of the protocol: as §1
The test system of experiment [15] is HeLa. As to the kind of experiment: Growth inhibition of human HeLa cells at 30 uM after 48 hrs by sulpharhodamine B assay. Type of experiment: functional. To be noted: read-out: GI. Summed up: as §1
The subject of experiment [16] is THP-1. The experiment is described as follows: Growth inhibition of human THP1 cells at 30 uM after 48 hrs by sulpharhodamine B assay. Type of experiment: functional. As to conditions: THP-1, 48 h, read-out: GI. A digest of the protocol:
as §2

The test system of experiment [17] is HEp-2. As to the kind of experiment: Growth inhibition of human Hep2 cells at 50 uM after 48 hrs by sulpharhodamine B assay. The format is functional. To be noted: HEp-2, 48 h, read-out: GI. A digest of the protocol: as §1
Experiment [18] concerns HEp-2. As to the kind of experiment: Growth inhibition of human Hep2 cells at 30 uM after 48 hrs by sulpharhodamine B assay. The format is functional. As to conditions: HEp-2, 48 h, read-out: GI. A digest of the protocol: as §1
A further experiment deals with T47D. The experiment is described as follows: Cytotoxicity against human T47D cells. Type of experiment: functional, cell-based.
The subject of experiment [19] is PC-3. The experiment is described as follows: Growth inhibition of human PC3 cells at 1 uM after 48 hrs by sulpharhodamine B assay. To be noted: PC-3, 48 h, read-out: GI. Type of experiment: functional. Summed up: as §1
The subject of experiment [20] is HEp-2. As to the kind of experiment: Growth inhibition of human Hep2 cells at 1 uM after 48 hrs by sulpharhodamine B assay. Type of experiment: functional. To be noted: HEp-2, 48 h, read-out: GI. Summed up: as §1

Turning to `COc1cccc2c1C(=O)c1c(O)c3c(c(O)c1C2=O)C[C@@](O)(C(=O)CO)C[C@@H]3O[C@H]1C[C@H](N)[C@H](O)[C@H](C)O1` [DOXORUBICIN], the inhibition of growth at 1 µM was 85% in the experiment on MCF7 [1] and 76% in the experiment on A549 [2].
`C=C[C@@](C)(/C=C/c1ccc(O)cc1)CCC=C(C)C` [BAKUCHIOL]: the inhibition of growth at 50 µM with MCF7 [3] was determined as 63%; in the experiment on A549 [4] it was 63%; with PC-3 [5], 58%; in the experiment on OVCAR-5 [6], 66%; in the experiment on IMR-32 [7], 58%; in the experiment with HeLa [8] it was 55%. For the same molecule, the values for the inhibition of growth at 50 µM in the experiment on THP-1 [9] and with HEp-2 [17] were 74% and 53%, respectively. For the same molecule, the inhibition of growth at 30 µM in the experiment on MCF7 [10] is 33%; in the experiment with A549 [11], 30%; in the experiment on PC-3 [12] it was 21%; in the experiment on OVCAR-5 [13], 25%; with IMR-32 [14], 31%; with HeLa [15], 20%. The inhibition of growth at 30 µM in the experiment with THP-1 [16] came out at 44%; in the experiment on HEp-2 [18] it was 20%. This molecule yielded an IC50 in the experiment on T47D of 28.9 µM.
For `CO[C@@]12[C@H](COC(N)=O)C3=C(C(=O)C(C)=C(N)C3=O)N1C[C@@H]1N[C@@H]12` [MITOMYCIN], the inhibition of growth at 1 µM in the experiment with PC-3 [19] was found to be 70%; with HEp-2 [20], 78%.
